# Source: PubChem BioAssay
# Calls of active or inactive are those of the source.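 Rule for the calls, unless noted: active = current rise at least 3 SD above the untreated control mean in each of two repeat wells; inactive = the rest.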
# Molecular target: Potassium voltage-gated channel subfamily KQT member 2 (Rattus norvegicus) (UniProt O88943)
# Experiment: KCNQ2 thallium flux enhancement – KCNQ2-CHO-K1 cells, selectivity assay for KCNQ1 potentiator project (AID 493009;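 active = mean duplicate potentiation above the buffer control mean plus 5 SD of buffer wells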;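 note: assay conditions were tuned for KCNQ1 rather than KCNQ2 modulators; signal is max minus min fluorescence divided by baseline after thallium stimulus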)
# Conditions: FluxOR thallium flux fluorescence, at 10 µM; hits give high values, scaled: buffer 0, activator control 100
# Sequence of Potassium voltage-gated channel subfamily KQT member 2 (Rattus norvegicus) (O88943 whole entry, looked up): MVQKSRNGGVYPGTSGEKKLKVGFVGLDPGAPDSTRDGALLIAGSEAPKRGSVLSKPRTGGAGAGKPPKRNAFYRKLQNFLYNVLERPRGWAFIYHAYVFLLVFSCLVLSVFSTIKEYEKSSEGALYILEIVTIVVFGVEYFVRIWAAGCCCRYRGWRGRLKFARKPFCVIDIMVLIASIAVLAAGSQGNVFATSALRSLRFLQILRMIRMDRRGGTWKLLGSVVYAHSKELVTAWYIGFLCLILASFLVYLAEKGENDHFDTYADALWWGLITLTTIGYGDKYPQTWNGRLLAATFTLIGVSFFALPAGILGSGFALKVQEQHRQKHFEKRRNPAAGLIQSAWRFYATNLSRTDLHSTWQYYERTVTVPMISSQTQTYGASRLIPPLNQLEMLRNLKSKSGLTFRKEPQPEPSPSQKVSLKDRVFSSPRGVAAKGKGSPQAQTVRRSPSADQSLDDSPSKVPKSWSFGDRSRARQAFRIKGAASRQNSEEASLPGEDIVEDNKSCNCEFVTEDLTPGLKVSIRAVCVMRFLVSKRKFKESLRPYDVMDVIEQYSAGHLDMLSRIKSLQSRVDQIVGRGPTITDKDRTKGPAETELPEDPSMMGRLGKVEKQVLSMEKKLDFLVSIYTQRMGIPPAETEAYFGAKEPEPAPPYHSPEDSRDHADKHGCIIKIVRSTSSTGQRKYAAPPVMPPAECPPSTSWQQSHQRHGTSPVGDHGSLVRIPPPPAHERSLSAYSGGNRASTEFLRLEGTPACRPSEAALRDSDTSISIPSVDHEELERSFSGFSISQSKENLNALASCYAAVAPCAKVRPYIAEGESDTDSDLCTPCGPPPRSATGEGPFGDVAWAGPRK
SMILES,potentiation,outcome
O=C(NC(=S)Nc1ccc(N2CCCCC2)cc1)c1cccs1,162% (active),
O=C(Nc1nnc(-c2ccc3c(c2)CCCC3)o1)c1ccccc1Cl,267% (active),
COc1ccc(-c2csc(N(CCCN(C)C)C(=O)c3ccccc3Cl)n2)cc1,,inactive
CN(C)CCNc1ncnc2c1sc1nc(N3CCCC3)c3c(c12)CC(C)(C)OC3,,inactive
COc1cccc2sc(Nc3nnc(-c4ccccc4Cl)o3)nc12,,inactive
Cc1ccc(-c2nc3ncccc3o2)cc1NC(=O)c1cccnc1,,inactive
O=c1c2c(-c3ccco3)csc2nc(SCc2cn3cccnc3n2)n1-c1ccccc1,,inactive
O=C(NNC(=O)c1ccc2ccccc2c1O)c1cccs1,,inactive
CC(C)(C)c1ccc2c(c1)OC(C(=O)N/N=C\c1ccccn1)CO2 (stereo unspecified),,inactive
COc1ccc(C(=O)Nc2ccnn2C2CCN(Cc3ccncc3)CC2)cc1,,inactive
CC1=C(C)/C(=N\OS(=O)(=O)c2ccccc2)C=CC1=O,,inactive
C/C(=N\NC(=O)C1COc2ccccc2O1)c1ccc(N2CCOCC2)cc1 (stereo unspecified),,inactive
Nc1nonc1C(=O)NCCN=Cc1cc(Cc2ccccc2)cc(Br)c1O,,inactive
CC1CCc2c(sc(NS(=O)(=O)c3ccccc3)c2C(=O)OC(C)C)C1 (stereo unspecified),380% (active),
O=C(Cn1c(=O)c2c(ncn2Cc2ccccc2)n(Cc2ccccc2)c1=O)N1CCc2ccccc21,,inactive
Fc1ccc(COc2ccc(Br)cc2CNCc2ccncc2)cc1,,inactive
Cc1nc2c(c3c1[nH]c1ccccc13)C(=O)CC(C)(C)C2,,inactive
O=C(NN=C1c2ccccc2-c2ccccc21)c1cccc(Br)c1,154% (active),
COc1cc(Br)cc(C=Nc2cccc(C(F)(F)F)c2)c1O,,inactive
O=C(NNC(=S)NC(=O)c1ccco1)c1ccc(F)cc1,232% (active),
O=C(Nc1nnc(-c2ccco2)o1)c1cccc(Cl)c1,,inactive

# Molecular target: Potassium voltage-gated channel subfamily KQT member 1 (Homo sapiens) (UniProt P51787)
# Sequence (P51787 whole entry, looked up): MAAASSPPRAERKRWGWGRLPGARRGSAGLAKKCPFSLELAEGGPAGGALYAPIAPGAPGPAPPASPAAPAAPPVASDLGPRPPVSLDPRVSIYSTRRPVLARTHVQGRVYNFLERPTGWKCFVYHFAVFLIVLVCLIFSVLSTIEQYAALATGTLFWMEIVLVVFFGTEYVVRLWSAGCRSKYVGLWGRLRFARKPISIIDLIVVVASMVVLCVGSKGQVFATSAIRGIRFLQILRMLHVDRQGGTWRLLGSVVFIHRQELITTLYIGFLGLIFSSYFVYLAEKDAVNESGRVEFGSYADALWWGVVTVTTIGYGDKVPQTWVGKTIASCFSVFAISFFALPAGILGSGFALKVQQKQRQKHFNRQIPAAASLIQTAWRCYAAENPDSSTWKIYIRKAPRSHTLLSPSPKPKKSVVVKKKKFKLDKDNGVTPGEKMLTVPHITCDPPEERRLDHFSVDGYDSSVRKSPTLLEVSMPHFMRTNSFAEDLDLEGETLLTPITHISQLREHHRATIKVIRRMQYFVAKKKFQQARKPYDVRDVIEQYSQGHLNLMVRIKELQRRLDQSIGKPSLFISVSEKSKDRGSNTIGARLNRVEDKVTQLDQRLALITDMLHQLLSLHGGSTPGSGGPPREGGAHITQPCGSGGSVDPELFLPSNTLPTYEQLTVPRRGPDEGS
# Experiment: KCNQ1 activators by electrophysiology – IonWorks patch clamp, KCNQ1-CHO cells, orthogonal assay for KCNQ1 potentiator project, confirmation (AID 493184)
# Conditions: automated patch clamp current, at 10 µM; hits give high values
# In short: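 Probe or stimulus: depolarizing pulse to +40 mV from -90 mV; Material: CHO cells carrying KCNQ1; Compound: one dose, 10 µM final; Signal: automated voltage clamp, amphotericin B perforated patch; Read-out basis: percent current increase versus pre-compound level; Buffer or medium: pH 7.4 external bath; Replication: duplicates.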
row,SMILES,outcome
1,Cc1ccc(O)c(C(=O)CC(=O)c2ccc(Cl)cc2)c1,inactive
2,Cc1sc2nc(C(C)C)nc(SCC(=O)NCc3ccco3)c2c1C,inactive
3,O=C(NC(=S)Nc1ccccc1)c1csnn1,inactive
4,CS(=O)(=O)NN1C(=O)c2ccccc2NC1c1ccccc1F (stereo unspecified),inactive
5,Cc1ccc(N=Nc2ccc(O)c3ncccc23)cc1C,inactive
6,CC(=O)CC1(OC(C)=O)C(=O)N(C)c2ccccc21 (stereo unspecified),inactive
7,CCN(CC)C(=S)NC(=O)c1ccc(Cl)cc1Cl,inactive
8,COc1ccccc1C(=O)Nc1ccnn1C1CCN(CCCC2CCCC2)CC1,inactive
9,CCC(CC)C1=NN2C(=N)/C(=C\c3cc(C)n(-c4cccc(C)c4)c3C)C(=O)N=C2S1,inactive
10,Cc1ccc(OCC(=O)NNC(=S)NC(=O)c2cccs2)c(C)c1,inactive
11,Cc1ccc(-c2csc3nc[nH]c(=S)c23)cc1,inactive
12,O=Cc1cc2ccccc2nc1SCCCF,inactive
13,Cc1c(Cl)cccc1NC(=O)Cn1c(CCC(=O)O)ccc1-c1ccccc1,inactive
14,Cc1cccc(NC(=S)NC(=O)c2ccc(Br)o2)c1C,inactive
15,COc1ccc(-c2cc(C(=O)Nc3c(Cl)cc(Cl)cc3Cl)c3ccccc3n2)cc1OC,inactive
16,Cc1cccc(-c2nnc(NC(=O)c3ccc(Cl)cc3)o2)c1,inactive
17,COc1ccc2[nH]c3c(c2c1)CCNC3C1CC=C(C)CC1 (stereo unspecified),inactive
18,COc1ccc(S(=O)(=O)NCCOc2ccccc2)cc1OC,inactive
19,Cc1onc(-c2ccccc2)c1C(=O)N1CCN(S(=O)(=O)c2ccc(OC(F)(F)F)cc2)CC1,inactive
20,O=C(NC(=S)Nc1ccc(N2CCCCC2)cc1)c1cccs1,inactive

row,SMILES,outcome
1,O=C(Nc1nnc(-c2ccc3c(c2)CCCC3)o1)c1ccccc1Cl,inactive
2,COc1ccc(-c2csc(N(CCCN(C)C)C(=O)c3ccccc3Cl)n2)cc1,inactive
3,CN(C)CCNc1ncnc2c1sc1nc(N3CCCC3)c3c(c12)CC(C)(C)OC3,inactive
4,COc1cccc2sc(Nc3nnc(-c4ccccc4Cl)o3)nc12,inactive
5,Cc1ccc(-c2nc3ncccc3o2)cc1NC(=O)c1cccnc1,inactive
6,O=c1c2c(-c3ccco3)csc2nc(SCc2cn3cccnc3n2)n1-c1ccccc1,inactive
7,O=C(NNC(=O)c1ccc2ccccc2c1O)c1cccs1,inactive
8,CC(C)(C)c1ccc2c(c1)OC(C(=O)N/N=C\c1ccccn1)CO2 (stereo unspecified),inactive
9,COc1ccc(C(=O)Nc2ccnn2C2CCN(Cc3ccncc3)CC2)cc1,inactive
10,CC1=C(C)/C(=N\OS(=O)(=O)c2ccccc2)C=CC1=O,inactive
11,C/C(=N\NC(=O)C1COc2ccccc2O1)c1ccc(N2CCOCC2)cc1 (stereo unspecified),inactive
12,Nc1nonc1C(=O)NCCN=Cc1cc(Cc2ccccc2)cc(Br)c1O,inactive
13,CC1CCc2c(sc(NS(=O)(=O)c3ccccc3)c2C(=O)OC(C)C)C1 (stereo unspecified),inactive
14,O=C(Cn1c(=O)c2c(ncn2Cc2ccccc2)n(Cc2ccccc2)c1=O)N1CCc2ccccc21,inactive
15,Fc1ccc(COc2ccc(Br)cc2CNCc2ccncc2)cc1,inactive
16,Cc1nc2c(c3c1[nH]c1ccccc13)C(=O)CC(C)(C)C2,inactive
17,O=C(NN=C1c2ccccc2-c2ccccc21)c1cccc(Br)c1,inactive
18,COc1cc(Br)cc(C=Nc2cccc(C(F)(F)F)c2)c1O,inactive
19,O=C(NNC(=S)NC(=O)c1ccco1)c1ccc(F)cc1,inactive
20,O=C(Nc1nnc(-c2ccco2)o1)c1cccc(Cl)c1,inactive
